Data: ChEMBL document CHEMBL2203161 (Bioorg Med Chem, 2012)
The source made the active and inactive calls. No cut-off for these calls is given here.

How the values were obtained:
[1] = biological target: T1, Probable linoleate 9S-lipoxygenase 5 (Solanum tuberosum) (UniProt Q43191); assay: Inhibition of potato 5-lipoxygenase assessed as residual activity preincubated for 10 mins measured by real-time spectrophotometric analysis
T1 sequence (whole entry): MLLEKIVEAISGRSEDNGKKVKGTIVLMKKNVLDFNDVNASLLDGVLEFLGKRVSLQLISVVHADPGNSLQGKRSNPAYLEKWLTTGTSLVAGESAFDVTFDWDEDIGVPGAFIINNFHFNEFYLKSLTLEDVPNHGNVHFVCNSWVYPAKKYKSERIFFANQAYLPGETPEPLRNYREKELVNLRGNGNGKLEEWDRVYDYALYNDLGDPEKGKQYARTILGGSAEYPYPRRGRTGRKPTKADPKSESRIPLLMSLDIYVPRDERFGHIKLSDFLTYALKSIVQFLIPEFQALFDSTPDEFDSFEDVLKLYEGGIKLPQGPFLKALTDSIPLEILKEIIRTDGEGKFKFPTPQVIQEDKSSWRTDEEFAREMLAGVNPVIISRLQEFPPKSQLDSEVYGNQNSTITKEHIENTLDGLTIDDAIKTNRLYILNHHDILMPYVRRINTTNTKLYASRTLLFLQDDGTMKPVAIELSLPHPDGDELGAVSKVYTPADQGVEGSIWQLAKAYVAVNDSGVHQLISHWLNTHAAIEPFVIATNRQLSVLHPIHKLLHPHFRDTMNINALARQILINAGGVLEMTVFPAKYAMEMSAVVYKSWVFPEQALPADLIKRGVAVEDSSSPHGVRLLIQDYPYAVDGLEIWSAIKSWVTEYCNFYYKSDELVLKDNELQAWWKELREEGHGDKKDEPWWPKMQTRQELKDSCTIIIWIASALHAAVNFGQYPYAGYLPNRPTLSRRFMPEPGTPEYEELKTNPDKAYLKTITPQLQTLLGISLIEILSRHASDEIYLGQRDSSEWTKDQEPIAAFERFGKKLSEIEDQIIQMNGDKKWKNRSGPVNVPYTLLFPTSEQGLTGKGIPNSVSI
How it was run: (§1)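 Single-concentration screen against soybean LOX-1 and potato 5-LOX. Enzyme preincubated 10 min with 50 µM compound. Formation of conjugated diene 13-HPOD from linoleic acid followed spectrophotometrically in real time. Residual activity given as percent of blank without inhibitor. Average of three independent experiments with standard deviations.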

[2] = biological target: T2, Seed linoleate 13S-lipoxygenase-1 (Glycine max) (UniProt P08170); assay: Inhibition of soybean lipoxygenase-1 assessed as formation of 13-HPOD from linoleic acid preincubated for 10 mins measured by real-time spectrophotometric analysis
T2 sequence (whole entry): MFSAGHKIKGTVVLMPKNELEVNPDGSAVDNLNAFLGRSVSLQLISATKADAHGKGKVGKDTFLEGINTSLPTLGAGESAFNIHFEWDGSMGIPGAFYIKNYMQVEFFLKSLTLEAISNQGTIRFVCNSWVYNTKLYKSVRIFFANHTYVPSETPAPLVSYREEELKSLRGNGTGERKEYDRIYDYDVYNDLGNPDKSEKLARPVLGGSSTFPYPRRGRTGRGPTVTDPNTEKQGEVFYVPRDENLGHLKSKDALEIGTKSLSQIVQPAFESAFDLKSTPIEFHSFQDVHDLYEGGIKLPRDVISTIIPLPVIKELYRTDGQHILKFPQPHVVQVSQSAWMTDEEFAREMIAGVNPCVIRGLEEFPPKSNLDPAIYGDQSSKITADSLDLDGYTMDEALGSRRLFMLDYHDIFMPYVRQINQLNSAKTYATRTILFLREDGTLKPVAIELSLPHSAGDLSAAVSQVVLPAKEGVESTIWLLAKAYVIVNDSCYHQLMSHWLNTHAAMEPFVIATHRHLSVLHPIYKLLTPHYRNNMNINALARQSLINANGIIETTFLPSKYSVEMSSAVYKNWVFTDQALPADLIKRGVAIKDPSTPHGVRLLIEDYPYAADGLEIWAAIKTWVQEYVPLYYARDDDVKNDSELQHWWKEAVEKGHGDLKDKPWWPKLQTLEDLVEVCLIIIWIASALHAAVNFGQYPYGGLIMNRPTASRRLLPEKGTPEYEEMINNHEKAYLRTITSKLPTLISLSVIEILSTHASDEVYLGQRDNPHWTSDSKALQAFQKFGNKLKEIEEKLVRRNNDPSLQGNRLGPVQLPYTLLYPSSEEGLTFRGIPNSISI

[3] = Critical micelles concentration of the compound in 0.2 M borate buffer at pH 9; format: physicochemical
How it was run: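 Surface tension plotted against log concentration in 0.2 M borate buffer pH 9.0 at 19 °C (SLO-1 assay conditions). CMC read from the plot.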

[4] = biological target: T1, Probable linoleate 9S-lipoxygenase 5 (Solanum tuberosum); settings: 6 uM
[5] = biological target: T1, Probable linoleate 9S-lipoxygenase 5 (Solanum tuberosum); settings: 50 uM
[6] = biological target: T1, Probable linoleate 9S-lipoxygenase 5 (Solanum tuberosum); assay: Activation of potato 5-lipoxygenase assessed as residual activity at 50 uM preincubated for 10 mins measured by real-time spectrophotometric analysis relative to untreated control; how it was run: as §1
[7] = biological target: T3, Seed linoleate 13S-lipoxygenase-1 (Glycine max, UniProt P08170); assay: Inhibition of soybean lipoxygenase-1 assessed as inhibition constant for enzyme-inhibitor complex by Lineweaver-Burk plot
T3 sequence (P08170 whole entry): T2 sequence (whole entry)
How it was run: (§2)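 SLO-1 conversion of linoleic acid monitored spectrophotometrically in 0.2 M borate buffer pH 9.0 with no inhibitor or after preincubation with 6 or 11 µM inhibitor. Vmax and Km (apparent) taken from Lineweaver–Burk intercepts. Ki (free enzyme) and K'i (substrate-bound enzyme) calculated with a mixed-inhibition model. n=3, ±S.D.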

[8] = biological target: T3, Seed linoleate 13S-lipoxygenase-1; assay: Inhibition of soybean lipoxygenase-1 assessed as inhibition constant for enzyme-substrate-inhibitor complex by Lineweaver-Burk plot; how it was run: as §2
[9] = biological target: T3, Seed linoleate 13S-lipoxygenase-1; assay: Inhibition of soybean lipoxygenase-1 assessed as formation of 13-HPOD from linoleic acid preincubated for 10 mins measured by real-time spectrophotometric analysis
[10] = biological target: T1, Probable linoleate 9S-lipoxygenase 5 (Solanum tuberosum); assay: Activation of potato 5-lipoxygenase assessed as increase in enzyme catalytic rate preincubated for 10 mins measured by real-time spectrophotometric analysis relative to untreated control
How it was run: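 Non-essential activation analysis of potato 5-LOX in 0.1 M phosphate buffer pH 6.3. Linoleic acid conversion read spectrophotometrically after preincubation with 0, 12.5, 25 or 50 µM activator. β, the change in catalytic constant, is taken from the re-plot of 1/Δintercept from Lineweaver–Burk plots. Three independent experiments.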

[11] = biological target: T1, Probable linoleate 9S-lipoxygenase 5 (Solanum tuberosum); assay: Activation of potato 5-lipoxygenase assessed as binding constant for substrate bound enzyme preincubated for 10 mins measured by real-time spectrophotometric analysis by Lineweaver-Burk plot
How it was run: (§3)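 Potato 5-LOX kinetics: enzyme preincubated without activator or with activator at 12.5, 25 and 50 µM. Conjugated diene formation from linoleic acid followed spectrophotometrically in real time, in 0.1 M phosphate buffer pH 6.3. Lineweaver–Burk plots drawn. K_A, α and β derived from re-plots of 1/Δslope and 1/Δintercept using the non-essential activation equation. n=3, ±S.D.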

[12] = biological target: T1, Probable linoleate 9S-lipoxygenase 5 (Solanum tuberosum); assay: Activation of potato 5-lipoxygenase assessed as increase in residual activity preincubated for 10 mins measured by real-time spectrophotometric analysis by Lineweaver-Burk plot; how it was run: as §3
[13] = biological target: T1, Probable linoleate 9S-lipoxygenase 5 (Solanum tuberosum); assay: Activation of potato 5-lipoxygenase assessed as increase in residual activity preincubated for 10 mins measured by real-time spectrophotometric analysis
How it was run: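 Potato 5-LOX in 0.1 M phosphate buffer pH 6.3, preincubated with a range of activator concentrations or without compound (control). Formation of […] from linoleic acid monitored spectrophotometrically in real time. Activity expressed against control. Mean of three independent experiments ±S.D.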

[14] = Critical micelles concentration of the compound in 0.1 M phosphate buffer at pH 6.3; format: physicochemical
How it was run: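 Surface tension measured against log concentration in 0.1 M phosphate buffer pH 6.3 at 25 °C (potato 5-LOX assay conditions). CMC read from the plot.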

Question: What does the source list for `O=C(O)c1c(O)cccc1CCc1ccc2nc(-c3ccccc3)oc2c1`?
Answer: inhibition [1]: inactive; inhibition [2]: Active

Question: Which CMC [3] does the source give for `CCCCCCCCCCCCCCCc1cccc(O)c1C(=O)O` [ANACARDIC ACID] here?
Answer: 390 µM

Question: And the inhibition [4]?
Answer: 30%

Question: What about the inhibition [5] of the same compound?
Answer: 50%

Question: For `CCCCCCCc1ccc(CCc2cccc(O)c2C(=O)O)cc1`, which Activity [6] is on record?
Answer: Active

Question: And the fold change (FC) [6]?
Answer: 3

Question: For `CCCCCCCCCCCCCCCc1cc(O)cc(O)c1C(=O)O`, which inhibition [1] is on record?
Answer: inactive

Question: What about the inhibition [2] of the same compound?
Answer: Active

Question: With `CCCCCCCc1ccc(CCc2cc(O)cc(O)c2C(=O)O)cc1` as the compound, how does the inhibition [1] read?
Answer: inactive

Question: And the Ki [7]?
Answer: 9.8 µM

Question: What about the Ki [8] of the same compound?
Answer: 15.7 µM

Question: What about the CMC [3] of the same compound?
Answer: 436 µM

Question: And the IC50 [9]?
Answer: 11.1 µM

Question: Which fold change (FC) [10] does the source give for `CCCCCCCCCCCCCCOc1cccc(O)c1C(=O)O` here?
Answer: 1.4

Question: What about the Ka [11] of the same compound?
Answer: 24 µM

Question: And the Ka [12]?
Answer: 1.8 mM

Question: What about the Activity [6] of the same compound?
Answer: Active

Question: What about the fold change (FC) [6] of the same compound?
Answer: 3

Question: And the Activity [13]?
Answer: Dose-dependent effect

Question: What about the CMC [14] of the same compound?
Answer: 208 µM

Question: What about the IC50 [9] of the same compound?
Answer: 55.4 µM

Question: For `CCCCCCCCCCCCCCCc1cccc(O)c1C(=O)OC`, which inhibition [2] is on record?
Answer: inactive

Question: Which results are given for `O=C(O)c1c(O)cc(O)cc1CCc1ccc(Cc2nc3ccccc3o2)cc1`?
Answer: inhibition [1]: inactive; IC50 [9]: 58.5 µM
